Reference: ChEMBL document CHEMBL1926614, “Substituted thiazoles V. synthesis and antitumor activity of novel thiazolo[2,3-b]quinazoline and pyrido[4,3-d]thiazolo[3,2-a]pyrimidine analogues” (2012)

Columns and labels:
Assay type in all cases: functional
UACC-257 = assay: Growth inhibition of human UACC257 cells at 10 uM after 48 hrs by coulter counting; details: UACC-257, 48 h, read-out: GI
Procedure, shortened: (§1)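 Single-dose screen in the NCI 60 human tumor cell line panel (nine subpanels). Compounds dissolved in DMSO and diluted in phosphate buffered saline, keeping final DMSO below 1%. Added in duplicate wells to cells at 6 × 10⁴ cells/ml. Controls held PBS and DMSO at matching dilutions. Incubated at 37 °C, humidified, 5% CO₂. Reported as percent growth of treated cells.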

UACC-62 = assay: Growth inhibition of human UACC62 cells at 10 uM after 48 hrs by coulter counting; details: UACC-62, 48 h, read-out: GI; procedure, shortened: as §1
CCRF-CEM = assay: Growth inhibition of human CCRF-CEM cells at 10 uM after 48 hrs by coulter counting; details: read-out: GI
Procedure, shortened: (§2)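 Single-dose primary screen across the full NCI 60-cell-line panel. Stocks were made in DMSO and diluted in PBS to a final DMSO below 1%. Cultures at 6 × 10⁴ cells/ml were run in duplicate wells alongside PBS/DMSO vehicle controls at 37 °C in humidified 5% CO₂. Data were expressed as percent growth of treated cells.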

HL-60(TB) = assay: Growth inhibition of human HL-60(TB) cells at 10 uM after 48 hrs by coulter counting; details: HL-60, 48 h, read-out: GI
Procedure, shortened: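 Test compound was dissolved in DMSO and diluted in phosphate-buffered saline to a final DMSO level below 1%. Dilutions were plated in duplicate with cell culture at 6 × 10⁴ cells/ml. Vehicle controls held PBS and DMSO at matching dilutions. Incubation was at 37 °C, humidified, under 5% CO₂. Data were reported as percent growth of treated cells.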

K562 = assay: Growth inhibition of human K562 cells at 10 uM after 48 hrs by coulter counting; details: K562, 48 h, read-out: GI; procedure, shortened: as §2
MOLT-4 = assay: Growth inhibition of human MOLT4 cells at 10 uM after 48 hrs by coulter counting; details: MOLT-4, 48 h, read-out: GI; procedure, shortened: as §2
RPMI-8226 = assay: Growth inhibition of human RPMI8226 cells at 10 uM after 48 hrs by coulter counting; details: RPMI-8226, 48 h, read-out: GI; procedure, shortened: as §2
A549 = assay: Growth inhibition of human A549 cells at 10 uM after 48 hrs by coulter counting; details: A549, 48 h, read-out: GI; procedure, shortened: as §2
EKVX = assay: Growth inhibition of human EKVX cells at 10 uM after 48 hrs by coulter counting; details: read-out: GI; procedure, shortened: as §2
HOP-62 = assay: Growth inhibition of human HOP62 cells at 10 uM after 48 hrs by coulter counting; details: HOP-62, 48 h, read-out: GI; procedure, shortened: as §2
NCI-H226 = assay: Growth inhibition of human NCI-H226 cells at 10 uM after 48 hrs by coulter counting; details: NCI-H226, 48 h, read-out: GI; procedure, shortened: as §2
NCI-H23 = assay: Growth inhibition of human NCI-H23 cells at 10 uM after 48 hrs by coulter counting; details: NCI-H23, 48 h, read-out: GI; procedure, shortened: as §2
[1] = Growth inhibition of human NCI-322M cells at 10 uM after 48 hrs by coulter counting; details: read-out: GI; procedure, shortened: as §2
NCI-H460 = assay: Growth inhibition of human NCI-H460 cells at 10 uM after 48 hrs by coulter counting; details: NCI-H460, 48 h, read-out: GI; procedure, shortened: as §2
NCI-H522 = assay: Growth inhibition of human NCI-H522 cells at 10 uM after 48 hrs by coulter counting; details: NCI-H522, 48 h, read-out: GI; procedure, shortened: as §2
HCT-116 = assay: Growth inhibition of human HCT116 cells at 10 uM after 48 hrs by coulter counting; details: HCT-116, 48 h, read-out: GI; procedure, shortened: as §2
HCC 2998 = assay: Growth inhibition of human HCC2998 cells at 10 uM after 48 hrs by coulter counting; details: HCC 2998, 48 h, read-out: GI; procedure, shortened: as §2
HT-29 = assay: Growth inhibition of human HT-29 cells at 10 uM after 48 hrs by coulter counting; details: HT-29, 48 h, read-out: GI; procedure, shortened: as §2
KM12 = assay: Growth inhibition of human KM12 cells at 10 uM after 48 hrs by coulter counting; details: KM12, 48 h, read-out: GI; procedure, shortened: as §2
SF-268 = assay: Growth inhibition of human SF268 cells at 10 uM after 48 hrs by coulter counting; details: SF-268, 48 h, read-out: GI; procedure, shortened: as §2
SF-295 = assay: Growth inhibition of human SF295 cells at 10 uM after 48 hrs by coulter counting; details: SF-295, 48 h, read-out: GI; procedure, shortened: as §2
SNB-19 = assay: Growth inhibition of human SNB19 cells at 10 uM after 48 hrs by coulter counting; details: SNB-19, 48 h, read-out: GI; procedure, shortened: as §2
SNB-75 = assay: Growth inhibition of human SNB75 cells at 10 uM after 48 hrs by coulter counting; details: SNB-75, 48 h, read-out: GI; procedure, shortened: as §2
U-251 = assay: Growth inhibition of human U251 cells at 10 uM after 48 hrs by coulter counting; details: U-251, 48 h, read-out: GI; procedure, shortened: as §1
LOX IMVI = assay: Growth inhibition of human LOXIMVI cells at 10 uM after 48 hrs by coulter counting; details: read-out: GI; procedure, shortened: as §2
M14 = assay: Growth inhibition of human M14 cells at 10 uM after 48 hrs by coulter counting; details: M14, 48 h, read-out: GI; procedure, shortened: as §2
MDA-MB-435 = assay: Growth inhibition of human MDA-MB-435 cells at 10 uM after 48 hrs by coulter counting; details: MDA-MB-435, 48 h, read-out: GI; procedure, shortened: as §2
SK-MEL-2 = assay: Growth inhibition of human SK-MEL-2 cells at 10 uM after 48 hrs by coulter counting; details: SK-MEL-2, 48 h, read-out: GI; procedure, shortened: as §2
SK-MEL-28 = assay: Growth inhibition of human SK-MEL-28 cells at 10 uM after 48 hrs by coulter counting; details: SK-MEL-28, 48 h, read-out: GI; procedure, shortened: as §2
SK-MEL-5 = assay: Growth inhibition of human SK-MEL-5 cells at 10 uM after 48 hrs by coulter counting; details: SK-MEL-5, 48 h, read-out: GI; procedure, shortened: as §2
IGROV-1 = assay: Growth inhibition of human IGROV1 cells at 10 uM after 48 hrs by coulter counting; details: IGROV-1, 48 h, read-out: GI; procedure, shortened: as §2
OVCAR-4 = assay: Growth inhibition of human OVCAR4 cells at 10 uM after 48 hrs by coulter counting; details: OVCAR-4, 48 h, read-out: GI; procedure, shortened: as §2
NCI/ADR-RES = assay: Growth inhibition of human NCI/ADR-RES cells at 10 uM after 48 hrs by coulter counting; details: read-out: GI; procedure, shortened: as §2
A498 = assay: Growth inhibition of human A498 cells at 10 uM after 48 hrs by coulter counting; details: A498, 48 h, read-out: GI; procedure, shortened: as §2
ACHN = assay: Growth inhibition of human ACHN cells at 10 uM after 48 hrs by coulter counting; details: read-out: GI; procedure, shortened: as §2
CAKI-1 = assay: Growth inhibition of human Caki1 cells at 10 uM after 48 hrs by coulter counting; details: CAKI-1, 48 h, read-out: GI; procedure, shortened: as §2
UO-31 = assay: Growth inhibition of human UO31 cells at 10 uM after 48 hrs by coulter counting; details: UO-31, 48 h, read-out: GI; procedure, shortened: as §1
DU-145 = assay: Growth inhibition of human DU145 cells at 10 uM after 48 hrs by coulter counting; details: DU-145, 48 h, read-out: GI; procedure, shortened: as §2
MCF7 = assay: Growth inhibition of human MCF7 cells at 10 uM after 48 hrs by coulter counting; details: MCF7, 48 h, read-out: GI; procedure, shortened: as §2
BT-549 = assay: Growth inhibition of human BT549 cells at 10 uM after 48 hrs by coulter counting; details: BT-549, 48 h, read-out: GI; procedure, shortened: as §2
T47D = assay: Growth inhibition of human T47D cells at 10 uM after 48 hrs by coulter counting; details: read-out: GI; procedure, shortened: as §1

CC1=CSC2=NC3=C(CCC/C3=C\c3cccs3)C(c3cccs3)N12 (stereo unspecified)
inhibition of growth at 10 µM (UACC-257): > 10% | inhibition of growth at 10 µM (UACC-62): > 10% | inhibition of growth at 10 µM (CCRF-CEM): > 10% | inhibition of growth at 10 µM (HL-60(TB)): 11.4% | inhibition of growth at 10 µM (K562): > 10% | inhibition of growth at 10 µM (MOLT-4): > 10% | inhibition of growth at 10 µM (RPMI-8226): > 10% | inhibition of growth at 10 µM (A549): > 10% | inhibition of growth at 10 µM (EKVX): > 10% | inhibition of growth at 10 µM (HOP-62): 11.3% | inhibition of growth at 10 µM (NCI-H226): > 10% | inhibition of growth at 10 µM (NCI-H23): > 10% | inhibition of growth at 10 µM [1]: > 10% | inhibition of growth at 10 µM (NCI-H460): > 10% | inhibition of growth at 10 µM (NCI-H522): > 10% | inhibition of growth at 10 µM (HCT-116): > 10% | inhibition of growth at 10 µM (HCC 2998): > 10% | inhibition of growth at 10 µM (HT-29): > 10% | inhibition of growth at 10 µM (KM12): > 10% | inhibition of growth at 10 µM (SF-268): > 10% | inhibition of growth at 10 µM (SF-295): > 10% | inhibition of growth at 10 µM (SNB-19): > 10% | inhibition of growth at 10 µM (SNB-75): 16.6% | inhibition of growth at 10 µM (U-251): > 10% | inhibition of growth at 10 µM (LOX IMVI): > 10% | inhibition of growth at 10 µM (M14): > 10% | inhibition of growth at 10 µM (MDA-MB-435): > 10% | inhibition of growth at 10 µM (SK-MEL-2): > 10% | inhibition of growth at 10 µM (SK-MEL-28): > 10% | inhibition of growth at 10 µM (SK-MEL-5): > 10% | inhibition of growth at 10 µM (IGROV-1): > 10% | inhibition of growth at 10 µM (OVCAR-4): > 10% | inhibition of growth at 10 µM (NCI/ADR-RES): > 10% | inhibition of growth at 10 µM (A498): 14.3% | inhibition of growth at 10 µM (ACHN): > 10% | inhibition of growth at 10 µM (CAKI-1): > 10% | inhibition of growth at 10 µM (UO-31): 24.5% | inhibition of growth at 10 µM (DU-145): > 10% | inhibition of growth at 10 µM (MCF7): > 10% | inhibition of growth at 10 µM (BT-549): > 10% | inhibition of growth at 10 µM (T47D): > 10%
